Source: PubChem (several laboratories)
PP5 primary = PP5 phosphatase inhibitors, primary screen, biochemical, fluorescence. Serine/threonine-protein phosphatase 5 (Homo sapiens), P53041. purified PP5c, OMFP substrate fluorescence. inhibition, % at 6.7 µM. hit rate 0.18% among 320,000. AID 1987, 2009;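 active = inhibition above the campaign's mean inhibition across all tested compounds plus 3 SD, cut at about 9.5% in these data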;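 also: 0% = DMSO only and 100% = 100 µM cantharidin control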
CTSL1 counter = Fasciola hepatica cathepsin L1 inhibitors, primary screen, counter-screen for PFM18AAP inhibitor project, biochemical, QFRET, fluorogenic peptide substrate | inhibition, % at 5.96 µM | recombinant F. hepatica cathepsin L1, Z-Leu-Arg-MCA fluorescence | AID 1906, 2009 | hit rate 0.49% among 300,000;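 active = inhibition above the mean of all tested compounds plus 3 SD, set per screening campaign, cut at about 17% in these data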;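 also: 0% = plate median of test compound wells and 100% = 1 µM Z-Phe-Ala-diazomethylketone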
GSTO1 inh = inhibitors of recombinant GSTO1, primary screen, counter-screen for RBBP9 inhibitor project, biochemical, fluorescence polarization; inhibition, % at 5.96 µM; Glutathione S-transferase omega-1 (Homo sapiens), P78417; hit rate 1.1% among 300,000; activity-based probe fluorescence polarization;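 active = inhibition above the campaign mean inhibition plus 3 SD, cut at about 35% in these data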;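 also: 0% = GSTO1-1 with DMSO and 100% = wells lacking GSTO1-1 enzyme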
Target sequence (P78417 whole entry, looked up): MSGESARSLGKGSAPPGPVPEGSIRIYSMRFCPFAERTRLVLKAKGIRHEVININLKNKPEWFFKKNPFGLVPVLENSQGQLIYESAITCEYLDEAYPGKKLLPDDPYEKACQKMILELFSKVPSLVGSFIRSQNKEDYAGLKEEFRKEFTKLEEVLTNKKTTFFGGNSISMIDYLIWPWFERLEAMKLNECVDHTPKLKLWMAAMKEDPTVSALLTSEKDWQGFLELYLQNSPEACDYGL
UCH37 inh = inhibitors of human UCH37 deubiquitinase, primary screen, biochemical, Ub-AMC cleavage, fluorescence; purified proteasome/UCH37; inhibition, % (concentration not given with the values); hit rate 0.33% among 330,000; AID 588478, 2011;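 active = mean inhibition over replicate wells above about 20%, limit read from the data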;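 also: 0% = compound-free wells with enzyme and 100% = wells lacking proteasome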
Target sequence (Q9Y5K5 whole entry, looked up): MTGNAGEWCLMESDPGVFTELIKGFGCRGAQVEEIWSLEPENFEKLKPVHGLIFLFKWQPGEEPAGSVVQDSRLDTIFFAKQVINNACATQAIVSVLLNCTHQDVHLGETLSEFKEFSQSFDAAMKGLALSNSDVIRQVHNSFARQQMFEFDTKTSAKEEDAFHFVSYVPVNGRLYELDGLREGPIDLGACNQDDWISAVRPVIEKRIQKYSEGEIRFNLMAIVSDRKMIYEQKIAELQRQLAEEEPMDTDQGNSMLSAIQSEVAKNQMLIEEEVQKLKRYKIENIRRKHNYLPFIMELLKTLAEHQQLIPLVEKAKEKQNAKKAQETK
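Test system – human UCH37 enzyme supplied as purified proteasome complex · Incubation – 30 min preincubation with enzyme, 25 min cleavage at room temperature · Detection – AMC fluorescence from Ub-AMC cleavage, excitation 355 nm, emission 460 nm · Benchmarks – no-proteasome wells (full inhibition) and compound-free wells (no inhibition)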
Apaf-1 inh = inhibitors of human Apaf-1 apoptosome, primary screen, biochemical, DEVD-Rh110 fluorescence, uHTS | Apoptotic protease-activating factor 1 (Homo sapiens), O14727 | reconstituted apoptosome caspase-3 activity | inhibition, % at 20 µM | hit rate 0.71% among 330,000 | AID 489030, 2010; active = inhibition of at least 40% at 20 µM;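 also: plate controls were DMSO wells for no effect and DEVD-CHO caspase inhibitor wells for full effect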
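detection = Rh110 fluorescence intensity | test system = biochemical Apaf-1 apoptosome reconstitution | also added = cytochrome c and DEVD-Rh110 substrate | schedule = 30 min plus 50 min, RT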
PAD4 FP inh = human PAD4 inhibitors, primary screen, biochemical, fluorescence polarization, 1536-well format | inhibition, % at 6.36 µM | hit rate 0.41% among 330,000 | recombinant PAD4, RCA probe fluorescence polarization;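 active = percent inhibition above a cutoff equal to the mean of all tested compounds plus 3 SD, cut at about 15% in these data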;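 also: 0% = PAD4 with RCA probe and DMSO and 100% = probe without PAD4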
GSTO1 inh conf = GSTO1 inhibitor hit confirmation, counter-screen for RBBP9 inhibitor project, biochemical, fluorescence polarization, triplicate; shares compounds with GSTO1 inh; recombinant GSTO1, probe fluorescence polarization; inhibition, % at 5.96 µM; hit rate 54% among 2,400; AID 2176, 2009;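 active = inhibition above the primary screen's cutoff, its mean inhibition plus 3 SD, cut at about 35% in these data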;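 also: loss of polarization as inhibitors block binding of rhodamine sulfonate ester activity probe; 0% = GSTO1 with DMSO and 100% = wells lacking GSTO1 enzyme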
GSTO1 ABPP inh = inhibitors of purified human GSTO1, late-stage follow-up, biochemical, gel ABPP, SE-Rh probe, percent inhibition; inhibition, % at 1 µM; shares compounds with GSTO1 inh; hit rate 30% among 130; recombinant GSTO1, gel ABPP SE-Rh probe fluorescence;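 active = inhibition of the enzyme GSTO1 above about 75%, limit read from the data; inactive = inhibition below that limit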
* hit, by the source's call; . = no result given; ! = not confirmed by another sample. Most compounds without a hit are left out; they make up all but 2% or so of the library.

SMILES | PP5 primary | CTSL1 counter | GSTO1 inh | UCH37 inh | Apaf-1 inh | PAD4 FP inh | GSTO1 inh conf | others
COC(=O)C/C=C/[C@@H](C)[C@@H](C=NOC[C@@H](C)[C@H](OCc1ccccc1)C(C)C)NS(=O)(=O)c1ccc(C)cc1 | . | . | . | 2.4 | . | . | .
Cc1c(C(=O)NCCC2=CCCCC2)oc2ccc(S(=O)(=O)N3CCOCC3)cc12 | 0.5 | 2.8 | -12.1 | 3.8 | 22.7 | -2.5 | .
COc1ccc(C=NNC(=O)c2cccc([N+](=O)[O-])c2)cc1OC | . | . | . | 5.6 | . | . | .
C=C(C)c1cccc(C(C)(C)NC(=O)Nc2ncccn2)c1 | 1.3 | 4.7 | 38.7* | 0.9 | 11.8 | -2.3 | 21.1
O=C(NC1CCCCC1)Oc1cc2oc(=O)sc2cc1Br | -0.6 | -0.9 | 51.3* | 2.8 | -7.4 | -3.3 | 13.6
CCNc1nc(NCC)nc(N/N=C/c2ccc(O)c(O)c2)n1 | -2.1 | 0.9 | 38.2* | . | 4.9 | -0.8 | 1.4
CC1=CC(=O)c2ccccc2C1=O | 4.3 | -2.4 | 39.0*! | 4.9 | -1.9 | -7.5 | 50.0*
O=[N+]([O-])c1cccnc1-n1cnc2ccccc21 | 1.4 | -0.4 | 4.8 | 0.7 | 2.1 | 3.5 | .
CC1(C)CC(=O)C(C=Nc2ccc(O)cc2)=C(O)C1 | 1.6 | 0.1 | 38.2* | 11.4 | -0.8 | -0.5 | 4.3
COCCNC(=O)/C(C#N)=C/c1ccc(O)c([N+](=O)[O-])c1 | -3.3 | 3.2 | 11.1 | 19.8 | -9.3 | -0.9 | .
COc1ccc(CCNC(=O)CC(=O)NN=Cc2ccc(C(=O)O)cc2)cc1OC | . | . | . | 4.0 | . | . | .
COC(=O)COc1ccc(C=NNC(=O)c2ccc(N(Cc3ccccc3)S(C)(=O)=O)cc2)cc1 | . | . | . | 5.0 | . | . | .
COC(=O)CC1C(=O)NC2CCCCC2N1C(=O)CCl (configuration not stated) | 0.1 | 11.6 | 54.0* | 3.3 | -12.3 | 3.6 | 79.0*
COc1cc(/C=C2\SC(N)=NC2=O)cc(Br)c1O | 1.0 | 10.3 | 61.3* | 10.0 | 4.2 | -6.5 | 65.6*
CC(=NO)c1ccc(N2C(=O)C3CC=C(Cl)CC3C2=O)cc1 (configuration not stated) | . | . | . | 0.4 | . | . | .
Cc1ccc(C)c(C(=O)CSc2nnnn2C(C)C)c1 | -0.4 | -0.1 | 2.1 | 3.7 | 3.7 | -4.2 | .
Nc1cc(-c2ccncc2)c[nH]c1=O | 5.4 | -2.6 | 41.5* | 2.6 | 7.7 | -0.5 | 6.7
CCC(C)[C@H](NC(=O)OC(C)(C)C)C(=O)NN=Cc1cccc2nccnc12 (some centres not stated) | . | . | . | 5.1 | . | . | .
O=[N+]([O-])c1ccc(COc2cccc(CNc3ccc(F)cc3)c2)cc1 | 1.8 | -0.8 | 0.5 | 3.7 | -2.7 | -2.8 | .
CC1(C)CC(=O)C(C=NCCc2ccc(S(N)(=O)=O)cc2)=C(O)C1 | 1.0 | -1.2 | 40.6* | 3.4 | 3.8 | -2.7 | 5.1
Cc1ccc(N/N=C2\CC(=O)c3ccccc32)cc1Cl | 3.9 | -6.7 | 48.2* | . | 76.5* | 0.4 | 25.9
Oc1ccc(/C=N/Nc2ccnc3cc(Cl)ccc23)cc1O | 1.5 | -3.4 | 38.0* | . | 5.3 | -4.3 | 7.5
COc1ccc(N(C(=O)CCl)C(C(=O)NCCc2ccccc2)c2cccs2)cc1 (configuration not stated) | 2.7 | 4.9 | 93.3* | -0.1 | . | 14.4 | 97.6* | GSTO1 ABPP inh=94.0*
Cc1cc(C(=O)CCl)c(C)n1CCc1ccccc1 | -1.1 | 16.8* | 79.1* | 5.7 | 9.8 | -6.1 | 97.2*
Cc1ccsc1C=NNC(=O)c1ccc(-n2cccc2)cc1 | . | . | . | 5.8 | . | . | .
SMILES | PP5 primary | CTSL1 counter | GSTO1 inh | UCH37 inh | Apaf-1 inh | PAD4 FP inh | GSTO1 inh conf | others
O=C(c1cnc2n(c1=O)CCS2)N1CCc2ccccc21 | 3.4 | 2.5 | 0.2 | 2.7 | 7.5 | -4.5 | .
COc1cccc(NC(=O)C(NCC(C)(C)CN(C)C)c2ccccc2)c1 (configuration not stated) | -0.1 | 4.9 | 4.4 | 0.7 | 3.2 | 2.7 | .
CC(=O)C(=Nc1ccccc1Cl)NNc1ccc(Cl)cc1 | 4.6 | 0.0 | 39.7* | 3.4 | 23.5 | -1.6 | 10.5
O=C(CNc1ccc(F)cc1)NN=CC1CC=CCC1 (configuration not stated) | . | . | . | -0.5 | . | . | .
O=C(N/N=C/c1cc(Br)c(Br)o1)c1cccnc1 | 4.2 | 11.3 | 44.4* | . | 28.3 | 4.0 | 15.3
CC1CCc2[nH]c3ccc(C(=O)O)cc3c2C1 (configuration not stated) | 4.7 | -0.1 | 1.8 | 4.5 | 7.3 | -8.7 | .
Nc1scc2c(C(=O)N/N=C/c3ccc(Cl)cc3)nn(-c3ccccc3)c(=O)c12 | 4.3 | 33.5* | 44.7* | . | 42.4* | -2.2 | 0.9
Cc1cc(C)cc(NC(=O)CCc2c(C)nn(-c3ccc(N4CCCCC4)nn3)c2C)c1 | 2.6 | 0.7 | 67.0* | 2.0 | 8.8 | 0.6 | 7.4
CC(Nc1n[nH]c(=O)[nH]c1=O)C(=O)NN=Cc1cccs1 (configuration not stated) | . | . | . | 2.2 | . | . | .
Cc1cc(/C=C2\SC(=S)NC2=O)c(C)n1C1CC1 | -0.4 | 1.9 | 39.9* | 8.6 | -3.4 | -4.6 | 51.3*
Cc1ccc(C=NNC(=O)c2cc3ccccc3cc2O)o1 | . | . | . | 5.1 | . | . | .
CC(=O)c1c(C)nc(-c2ccc(Cl)cc2)nc1N=CN(C)C | 2.4 | 1.8 | 38.2* | 17.0 | 15.8 | -3.8 | 15.7
CCOC(=O)C(=NNc1cc(Cl)ccc1Cl)N1CCN(C)CC1 | . | . | . | 5.4 | . | . | .
CN(C)c1ccnc(-n2cccc2C=NO)c1C#N | . | . | . | 3.8 | . | . | .
CC(=NNC(=O)CSCc1ccc([N+](=O)[O-])cc1)c1cccc(Br)c1 | . | . | . | 1.6 | . | . | .
COc1ccc2nc(N3C(=O)/C(=C/c4ccccc4)NC3=S)sc2c1 | 3.8 | 3.9 | 42.4* | 11.0 | 26.7 | -14.8 | 56.5*
Cc1[nH]nc2c1C(c1ccc(F)cc1)C(C#N)=C(N)O2 (configuration not stated) | 2.1 | -0.6 | -1.1 | 3.4 | 6.1 | 1.6 | .
Fc1ccccc1C=NNc1nc2ccccc2o1 | . | . | . | -10.2 | . | . | .
O=c1[nH]cnc2sc3c(c12)CCN(Cc1ccccc1)C3 | -8.3 | -1.0 | 16.9 | -24.4 | 9.2 | -11.1 | .
